TAAR1 agonist = agonists of human TAAR1. CHO RD-HGA16 TAAR1, Fluo-8 calcium fluorescence; vehicle wells 0%, saturating PEA agonist 100%. Q96RJ0. activation, % at 3 µM. hit rate 0.99% among 360,000;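 active = activation above the mean activation of all test compounds in the run plus 3 SD, cut at about 38% in these data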
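System: CHO-derived RD-HGA16 cells with stable Gα16 and human TAAR1. Times: 17-24 h plating, Fluo-8 75 min 37 °C, 30 min RT. Measured by: calcium-sensitive Fluo-8 signal, excitation 470-495, emission 515-575 nm. Read-out basis: % activation relative to PEA EC100 response. Control set: DMSO and PEA EC100. Repeats: no replicates (n 1).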
GPR7 antag = human neuropeptides B/W receptor 1 antagonism | P48145 | GPR7-expressing cells, fluorescence antagonist assay | inhibition, % at 4.4 µM | hit rate 1.1% among 290,000 | AID 1861; in the data active = inhibition above about 16%, passing the limit was not always enough;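 note: cells stimulated with the agonist NPW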
TAAR1 antagonist = antagonists of human TAAR1; hit rate 1.5% among 360,000; CHO RD-HGA16 TAAR1, Fluo-8 calcium fluorescence, antagonist; Q96RJ0; inhibition, % at 3 µM;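 active = inhibition above a per-plate cutoff, the mean inhibition of test compounds on that plate plus 3 SD, cut at about 49% in these data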
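Assay system: CHO-derived RD-HGA16 cells stably expressing human TAAR1 plus Gα16. Timing: 140 s kinetic read after compound, 140 s after agonist. Technique: kinetic Fluo-8 calcium fluorescence measurement. Measure: % inhibition of agonist calcium response.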
OX1R antag-1 = antagonists of human orexin 1 receptor (OX1R). O43613. OX1R-expressing cells, FRET antagonist read-out. inhibition, % at 6.6 µM. hit rate 1.8% among 330,000; in the data active = inhibition mostly above about 38%, no sharp cut-off; inactive = mostly below about 40%
Target sequence (O43613 whole entry, looked up): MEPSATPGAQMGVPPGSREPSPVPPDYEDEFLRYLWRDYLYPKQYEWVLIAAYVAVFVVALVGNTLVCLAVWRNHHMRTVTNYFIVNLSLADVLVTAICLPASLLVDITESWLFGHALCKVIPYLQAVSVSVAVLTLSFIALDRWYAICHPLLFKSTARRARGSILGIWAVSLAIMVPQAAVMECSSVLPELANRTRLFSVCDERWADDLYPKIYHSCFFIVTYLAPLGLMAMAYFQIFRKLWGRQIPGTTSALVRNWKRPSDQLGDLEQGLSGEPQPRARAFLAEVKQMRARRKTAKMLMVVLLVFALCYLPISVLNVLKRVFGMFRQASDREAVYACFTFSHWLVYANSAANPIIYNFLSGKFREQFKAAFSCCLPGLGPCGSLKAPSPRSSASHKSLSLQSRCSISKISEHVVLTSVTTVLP
OX1R antag-2 = antagonists of human orexin 1 receptor | O43613 | CHO/OX1R cells, Fluo-8 calcium fluorescence, orexin A | inhibition, % at 5 µM | hit rate 0.43% among 330,000 | AID 434989;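 active = inhibition above its plate's threshold, mean inhibition of all tested compounds on the plate plus 3 SD, cut at about 37% in these data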
CHO parental Ca = counter-screen: ATP calcium response change in parental CHO cells; parental CHO-K1, ATP-induced calcium, Fluo-8 fluorescence; hit rate 0.63% among 330,000; AID 463079; inhibition, % at 5.6 µM;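 active = inhibition above that plate's mean sample inhibition plus 3 SD, cut at about 26% in these data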
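material = parental CHO cells | also added = ATP as calcium-mobilizing challenge | dosing = single point at 5.6 µM | detection = intracellular calcium via Fluo-8 no-wash fluorescent dye | read-out = % inhibition | benchmarks = low control ATP plus DMSO, high control DMSO only | repeats = one well per compound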
Each line names hits and unclear results; the compound was inactive in the other large screens. The list is not random: actives were taken first. Their share in the collection is about 4.6%.

c1ccc(-c2nc(-n3nc4ccccc4n3)nc3ccccc23)cc1	TAAR1 antagonist 65
COc1ccc(C2=NOC(Cn3nc(-c4ccccc4)cc3C(=O)O)C2)cc1 (stereo unspecified)	none (no result: GPR7 antag)
CCOc1ccccc1NC(=O)CCNS(=O)(=O)c1ccc2[nH]c(=O)oc2c1	none
CCc1ccc(NC(=O)C2CCCN(S(=O)(=O)c3ccc4c(c3)CC(C)N4C(C)=O)C2)cc1 (stereo unspecified)	none
COc1ccc(C2=NOC(Cn3nc(C(=O)NCc4cccc(C(F)(F)F)c4)cc3-c3ccccc3)C2)cc1 (stereo unspecified)	TAAR1 antagonist 55 (no result: GPR7 antag)
Nn1cnc2c(ncn2C2OC(CO)C(O)C2O)c1=O (stereo unspecified)	none (no result: GPR7 antag, OX1R antag-1, OX1R antag-2, CHO parental Ca)
O=C1c2ccccc2C(=O)N1CCCCCc1nc(-c2ccccc2)no1	OX1R antag-1 74
Cc1ccc(NC2=C(NCCO)C(=O)c3ccccc3C2=O)cc1	OX1R antag-1 56
CC(C)CC(N)c1csc(Nc2ccc(C(=O)N(C)Cc3ccccc3)cn2)n1 (stereo unspecified)	none (no result: GPR7 antag, OX1R antag-1, OX1R antag-2, CHO parental Ca)
OC(CNc1ccccc1)COc1ccc(OCC(O)CNc2ccccc2)cc1 (stereo unspecified)	CHO parental Ca 50
O=C(N/N=C/c1ccccn1)C(O)c1ccccc1 (stereo unspecified)	none
CC1CC(C)CN(C(=S)Nc2ccc(SC(F)F)cc2)C1 (stereo unspecified)	TAAR1 agonist 41
CCOc1ccc(C(=O)NCCC(=O)N2CCC3(CC2)NCCc2[nH]cnc23)cc1OCC	none
Fc1ccc(C2c3cccn3CCN2C(=S)Nc2cccc(Br)c2)cc1 (stereo unspecified)	none
Cc1ccc(NC(=O)C[n+]2ccn(C3=C([O-])c4ccccc4C3=O)c2)cc1	TAAR1 agonist 43
O=C(Nc1ccc(Cl)c(Cl)c1)Nc1ccc(Br)cc1F	CHO parental Ca 36
CCOCCCNS(=O)(=O)c1ccccc1	none
Cc1ccnc(SCCn2c(N3CCCCC3)nc3c2c(=O)[nH]c(=O)n3C)n1	none (no result: TAAR1 agonist, TAAR1 antagonist, OX1R antag-1, OX1R antag-2, CHO parental Ca)
CCN(CC)S(=O)(=O)c1ccc(C(=O)Nc2ccc(Cc3ccncc3)cc2)cc1	TAAR1 antagonist 56, OX1R antag-1 39, OX1R antag-2 82, CHO parental Ca 85
CCCC(c1nnnn1Cc1ccc(F)cc1)N1CCN(C2CCCCC2)CC1 (stereo unspecified)	GPR7 antag 32.6
Cc1c(CC(=O)NCCCCCC(=O)O)c(=O)oc2cc3c(cc12)CCC(C)(C)O3	none (no result: OX1R antag-1, OX1R antag-2, CHO parental Ca)
O=C(CCNC(=O)c1ccc(Br)cc1)NNC(=O)c1ccccc1	TAAR1 agonist 40.4 (no result: GPR7 antag)
Cc1cccn2c(=O)c3cc(C(=O)NCC4CCCO4)c(=N)n(Cc4cccnc4)c3nc12 (stereo unspecified)	OX1R antag-1 60.0
Cc1cc(Cl)c(S(=O)(=O)N2CCSCC2)cc1OCC(=O)NC1CCCCC1	TAAR1 antagonist 53.8
CN1CCN(c2ccccc2NC(=O)c2ccc(OCc3ccccc3)cc2)CC1	none
COCCNC(=O)CN(C(=O)CCC(=O)Nc1ccccn1)c1ccc(C)c(C)c1	none
Cc1ccc(S(=O)(=O)N2CCCC2C(=O)OCc2nc3ccccc3s2)cc1 (stereo unspecified)	CHO parental Ca 59
CC(NC(=O)COC(=O)c1c[nH]c2ccccc12)c1ccccc1 (stereo unspecified)	OX1R antag-1 43.2 (no result: GPR7 antag)
COc1ccccc1CNC(=O)C(NC(=O)C1CCCCC1)C(C)C (stereo unspecified)	none (no result: GPR7 antag)
CCOc1c(Br)cc(Br)cc1/C=C1\SC(N)=NC1=O	none (no result: OX1R antag-1, OX1R antag-2, CHO parental Ca)
CC(C)OCCCn1c(=N)c(C(N)=S)cc2c(=O)n3ccccc3nc21	OX1R antag-1 75
COc1ccc(S(=O)(=O)N2CCCC2CNC(=O)c2cccc(OC)c2)cc1 (stereo unspecified)	OX1R antag-1 43 (no result: GPR7 antag)
CCCCCc1nc2c(C#N)c(-c3ccc(Cl)cc3)ccn2n1	none
CN(C)c1ccc2nsnc2c1[N+](=O)[O-]	OX1R antag-1 38.6
c1cncc(CSc2nnc3ccc(-c4ccncc4)nn23)c1	OX1R antag-1 39.1
Cc1cccc(Nc2ncccc2C(=O)NCc2cccs2)c1C	TAAR1 agonist 37.6
NS(=O)(=O)c1ccc(CNS(=O)(=O)c2ccc3ccccc3c2)cc1	none
CN1CCc2c(c3ccccc3n2Cc2ccccc2)C1	none
O=C(CSc1ccccc1C(=O)O)Nc1cccc(C(=O)O)c1	none
O=C(Nc1cccc2c1CCCC2)c1ccccc1Cl	none
COc1ccc(OC)c(NC(=O)C(=O)NNC(=O)C23CC4CC(CC(C4)C2)C3)c1	TAAR1 agonist 54
O=C1c2ccccc2S(=O)(=O)c2cc(C(=O)N3CCN(c4ccccc4)CC3)ccc21	none (no result: GPR7 antag)
Cc1ccc(SCCNC(=O)c2ccc(C)c(S(=O)(=O)Nc3cccc(C)c3)c2)cc1	OX1R antag-1 38
CCOC(=O)c1cc2c(=O)n3ccccc3nc2n(C(C)C)c1=NC(=O)c1ccco1	none
COCCN1CCN(C(=O)c2ccc3c(c2)S(=O)(=O)c2ccccc2C3=O)CC1	OX1R antag-1 66 (no result: GPR7 antag)
CCCN(CCC)CC(O)Cn1c2ccccc2c2ccccc21 (stereo unspecified)	none
Cc1ccc(N(CC(O)CN2CCCC2)S(=O)(=O)c2ccc(C)cc2)cc1 (stereo unspecified)	none
O=C1Nc2ccccc2C12Nc1ccccc1-c1nc3ccccc3n12 (stereo unspecified)	GPR7 antag 20.7
COc1ccc(-c2cc(C(=O)OCC(=O)NC3CC3)c3ccccc3n2)cc1	none (no result: GPR7 antag)
CC(C)c1ccc(NC(=O)C2(C)Cc3c(-c4cccc(C(N)=O)c4)ccnc3O2)cc1 (stereo unspecified)	none (no result: GPR7 antag, OX1R antag-1, OX1R antag-2, CHO parental Ca)
CCN(CC(=O)Nc1ccc(NC(C)=O)cc1)C(=O)/C=C/c1cn(-c2ccccc2)nc1-c1cccs1	TAAR1 antagonist 58.3 (no result: GPR7 antag)
CC1=C/C(=N\OS(=O)(=O)c2ccccc2)C(C(C)C)=CC1=O	GPR7 antag 44, OX1R antag-2 51 (no result: TAAR1 agonist, TAAR1 antagonist)
CCCOC(=O)C(C)n1cnc2sc(C)c(C)c2c1=O (stereo unspecified)	none
CC(=O)Nc1ccc(S(=O)(=O)N(Cc2ccccc2)c2ccccc2)cc1	OX1R antag-1 66.1
CCc1ccc(-c2nc(CN3CCC(C(=O)N4CCN(c5ccccn5)CC4)CC3)c(C)o2)cc1	none
Cc1cc(C(=O)NC2CCCc3c2cnn3-c2ccc(C(C)(C)C)cc2)nn1C (stereo unspecified)	CHO parental Ca 50.8
COc1ccc(Nc2nnc(SCC(=O)c3cc(C)n(CC4CCCO4)c3C)s2)cc1 (stereo unspecified)	none
CCCC(c1nnnn1C(C)(C)CC)N1CCN(C2CCCC2)CC1 (stereo unspecified)	GPR7 antag 18.1

Screening results (PubChem)
